In ChEMBL document CHEMBL4732237, “Discovery of 4-alkoxy-2-aryl-6,7-dimethoxyquinolines as a new class of topoisomerase I inhibitors endowed with potent in vitro anticancer activity” (2021):

System: 786-0
Test: Growth inhibition of human 786-0 cells incubated for 48 hrs by sulforhodamine B assay
Format: functional
Summary of the method: (§1)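 NCI five-dose screen covering 0.01–100 µM, prepared as 10-fold or ½-log dilutions from DMSO stock. Cells in RPMI 1640 with 5% FBS were exposed for 48 h at 37 °C after 24 h preincubation. Adherent cells were fixed with TCA (final 10%) and suspension cells were settled before fixing. Stain was SRB, read at 515 nm. GI50 = 50% reduction in net protein increase versus control, with Tz taken at drug addition.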

SMILES | GI50
COc1cc2nc(-c3ccc(Cl)cc3)cc(OCCCN3CCCCC3)c2cc1OC | 2.62 µM

System: U-251
Test: Growth inhibition of human U-251 cells incubated for 48 hrs by sulforhodamine B assay
Format: functional
Summary of the method: (§2)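 NCI five-dose assay, with drug stocks in DMSO diluted in medium to five concentrations (10-fold or ½-log series). Cells in RPMI 1640/5% FBS were pre-incubated 24 h, and time-zero plates were TCA-fixed at drug addition. After 48 h at 37 °C, cells were TCA-fixed, SRB-stained and read at 515 nm. GI50 is from [(Ti-Tz)/(C-Tz)]×100 = 50, TGI from Ti = Tz, and LC50 from [(Ti-Tz)/Tz]×100 = -50.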

SMILES | GI50
COc1cc2nc(-c3ccc(Cl)cc3)cc(OCCCN3CCCCC3)c2cc1OC | 1.89 µM

System: COLO 205
Test: Growth inhibition of human COLO 205 cells incubated for 48 hrs by sulforhodamine B assay
Format: functional
Summary of the method: as §1

SMILES | GI50
COc1cc2nc(-c3ccc(Cl)cc3)cc(OCCCN3CCCCC3)c2cc1OC | 0.582 µM

System: SNB-19
Test: Growth inhibition of human SNB-19 cells incubated for 48 hrs by sulforhodamine B assay
Format: functional
Summary of the method: (§3)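 NCI five-dose screen (0.01–100 µM; five concentrations plus control). Cells grown in RPMI 1640/5% FBS/2 mM L-glutamine and preincubated 24 h, with time-zero plates TCA-fixed. Drug exposure 48 h at 37 °C, followed by SRB protein staining and reading at 515 nm. GI50 is the concentration at [(Ti-Tz)/(C-Tz)]×100 = 50.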

SMILES | GI50
COc1cc2nc(-c3ccc(Cl)cc3)cc(OCCCN3CCCCC3)c2cc1OC | 2.98 µM

System: BT-549
Test: Growth inhibition of human BT-549 cells incubated for 48 hrs by sulforhodamine B assay
Format: functional
Summary of the method: as §1

SMILES | GI50
COc1cc2nc(-c3ccc(Cl)cc3)cc(OCCCN3CCCCC3)c2cc1OC | 1.43 µM

System: SN12C
Test: Growth inhibition of human SN12C cells incubated for 48 hrs by sulforhodamine B assay
Format: functional
Summary of the method: as §3

SMILES | GI50
COc1cc2nc(-c3ccc(Cl)cc3)cc(OCCCN3CCCCC3)c2cc1OC | 0.946 µM

System: SW-620
Test: Growth inhibition of human SW-620 cells incubated for 48 hrs by sulforhodamine B assay
Format: functional
Summary of the method: as §2

SMILES | GI50
COc1cc2nc(-c3ccc(Cl)cc3)cc(OCCCN3CCCCC3)c2cc1OC | 3.09 µM

System: PC-3
Test: Growth inhibition of human PC-3 cells incubated for 48 hrs by sulforhodamine B assay
Format: functional
Summary of the method: as §3

SMILES | GI50
COc1cc2nc(-c3ccc(Cl)cc3)cc(OCCCN3CCCCC3)c2cc1OC | 1.74 µM

System: SNB-75
Test: Growth inhibition of human SNB-75 cells incubated for 48 hrs by sulforhodamine B assay
Format: functional
Summary of the method: as §3

SMILES | GI50
COc1cc2nc(-c3ccc(Cl)cc3)cc(OCCCN3CCCCC3)c2cc1OC | 1.98 µM

System: RXF 393
Test: Growth inhibition of human RXF 393 cells incubated for 48 hrs by sulforhodamine B assay
Format: functional
Summary of the method: as §3

SMILES | GI50
COc1cc2nc(-c3ccc(Cl)cc3)cc(OCCCN3CCCCC3)c2cc1OC | 1.08 µM

System: Hs-578T
Test: Growth inhibition of human HS-578T cells incubated for 48 hrs by sulforhodamine B assay
Format: functional
Summary of the method: as §1

SMILES | GI50
COc1cc2nc(-c3ccc(Cl)cc3)cc(OCCCN3CCCCC3)c2cc1OC | 2.11 µM

System: SF-268
Test: Growth inhibition of human SF-268 cells incubated for 48 hrs by sulforhodamine B assay
Format: functional
Summary of the method: as §3

SMILES | GI50
COc1cc2nc(-c3ccc(Cl)cc3)cc(OCCCN3CCCCC3)c2cc1OC | 3.2 µM

System: HCT-29
Test: Growth inhibition of human […] cells incubated for 48 hrs by sulforhodamine B assay
Format: functional
Summary of the method: as §1

SMILES | GI50
COc1cc2nc(-c3ccc(Cl)cc3)cc(OCCCN3CCCCC3)c2cc1OC | 0.492 µM

System: ACHN
Test: Growth inhibition of human ACHN cells incubated for 48 hrs by sulforhodamine B assay
Format: functional
Summary of the method: as §1

SMILES | GI50
COc1cc2nc(-c3ccc(Cl)cc3)cc(OCCCN3CCCCC3)c2cc1OC | 2.45 µM

System: MDA-MB-468
Test: Growth inhibition of human MDA-MB-468 cells incubated for 48 hrs by sulforhodamine B assay
Format: functional
Summary of the method: as §1

SMILES | GI50
COc1cc2nc(-c3ccc(Cl)cc3)cc(OCCCN3CCCCC3)c2cc1OC | 1.39 µM

System: EKVX
Test: Growth inhibition of human EKVX cells incubated for 48 hrs by sulforhodamine B assay
Format: functional
Summary of the method: as §1

SMILES | GI50
COc1cc2nc(-c3ccc(Cl)cc3)cc(OCCCN3CCCCC3)c2cc1OC | 1.47 µM

System: LOX IMVI
Test: Growth inhibition of human LOX IMVI cells incubated for 48 hrs by sulforhodamine B assay
Format: functional
Summary of the method: as §1

SMILES | GI50 | TGI
COc1cc2nc(-c3ccc(Cl)cc3)cc(OCCCN3CCCCC3)c2cc1OC | 0.189 µM | 0.435 µM

System: KM12
Test: Growth inhibition of human KM12 cells incubated for 48 hrs by sulforhodamine B assay
Format: functional
Summary of the method: as §1

SMILES | GI50
COc1cc2nc(-c3ccc(Cl)cc3)cc(OCCCN3CCCCC3)c2cc1OC | 3.07 µM

System: NCI-H226
Test: Growth inhibition of human NCI-H226 cells incubated for 48 hrs by sulforhodamine B assay
Format: functional
Summary of the method: as §3

SMILES | GI50
COc1cc2nc(-c3ccc(Cl)cc3)cc(OCCCN3CCCCC3)c2cc1OC | 1.12 µM

System: UACC-62
Test: Growth inhibition of human UACC-62 cells incubated for 48 hrs by sulforhodamine B assay
Format: functional
Summary of the method: as §2

SMILES | GI50
COc1cc2nc(-c3ccc(Cl)cc3)cc(OCCCN3CCCCC3)c2cc1OC | 1.94 µM

System: SF-295
Test: Growth inhibition of human SF-295 cells incubated for 48 hrs by sulforhodamine B assay
Format: functional
Summary of the method: as §3

SMILES | GI50
COc1cc2nc(-c3ccc(Cl)cc3)cc(OCCCN3CCCCC3)c2cc1OC | 1.21 µM

System: SK-MEL-28
Test: Growth inhibition of human SK-MEL-28 cells incubated for 48 hrs by sulforhodamine B assay
Format: functional
Summary of the method: as §3

SMILES | GI50
COc1cc2nc(-c3ccc(Cl)cc3)cc(OCCCN3CCCCC3)c2cc1OC | 1.45 µM

System: UO-31
Test: Growth inhibition of human UO-31 cells incubated for 48 hrs by sulforhodamine B assay
Format: functional
Summary of the method: as §2

SMILES | GI50
COc1cc2nc(-c3ccc(Cl)cc3)cc(OCCCN3CCCCC3)c2cc1OC | 1.87 µM

System: OVCAR-3
Test: Growth inhibition of human OVCAR-3 cells incubated for 48 hrs by sulforhodamine B assay
Format: functional
Summary of the method: as §3

SMILES | GI50
COc1cc2nc(-c3ccc(Cl)cc3)cc(OCCCN3CCCCC3)c2cc1OC | 3.23 µM

System: DU-145
Test: Growth inhibition of human DU-145 cells incubated for 48 hrs by sulforhodamine B assay
Format: functional
Summary of the method: as §1

SMILES | GI50
COc1cc2nc(-c3ccc(Cl)cc3)cc(OCCCN3CCCCC3)c2cc1OC | 2.54 µM

System: HOP-92
Test: Growth inhibition of human HOP-92 cells incubated for 48 hrs by sulforhodamine B assay
Format: functional
Summary of the method: as §1

SMILES | GI50
COc1cc2nc(-c3ccc(Cl)cc3)cc(OCCCN3CCCCC3)c2cc1OC | 1.02 µM

System: TK-10
Test: Growth inhibition of human TK-10 cells incubated for 48 hrs by sulforhodamine B assay
Format: functional
Summary of the method: as §2

SMILES | GI50
COc1cc2nc(-c3ccc(Cl)cc3)cc(OCCCN3CCCCC3)c2cc1OC | 3.73 µM

System: OVCAR-5
Test: Growth inhibition of human OVCAR-5 cells incubated for 48 hrs by sulforhodamine B assay
Format: functional
Summary of the method: as §3

SMILES | GI50
COc1cc2nc(-c3ccc(Cl)cc3)cc(OCCCN3CCCCC3)c2cc1OC | 1.16 µM

System: HCT-116
Test: Growth inhibition of human HCT-116 cells incubated for 48 hrs by sulforhodamine B assay
Format: functional
Summary of the method: as §1

SMILES | GI50
COc1cc2nc(-c3ccc(Cl)cc3)cc(OCCCN3CCCCC3)c2cc1OC | 0.828 µM

System: A549
Test: Growth inhibition of human A549 cells incubated for 48 hrs by sulforhodamine B assay
Format: functional
Summary of the method: as §1

SMILES | GI50
COc1cc2nc(-c3ccc(Cl)cc3)cc(OCCCN3CCCCC3)c2cc1OC | 1.9 µM

System: T47D
Test: Growth inhibition of human T47D cells incubated for 48 hrs by sulforhodamine B assay
Format: functional
Summary of the method: as §2

SMILES | GI50
COc1cc2nc(-c3ccc(Cl)cc3)cc(OCCCN3CCCCC3)c2cc1OC | 1.31 µM

System: UACC-257
Test: Growth inhibition of human UACC-257 cells incubated for 48 hrs by sulforhodamine B assay
Format: functional
Summary of the method: as §2

SMILES | GI50
COc1cc2nc(-c3ccc(Cl)cc3)cc(OCCCN3CCCCC3)c2cc1OC | 1.92 µM

System: OVCAR-8
Test: Growth inhibition of human OVCAR-8 cells incubated for 48 hrs by sulforhodamine B assay
Format: functional
Summary of the method: as §3

SMILES | GI50
COc1cc2nc(-c3ccc(Cl)cc3)cc(OCCCN3CCCCC3)c2cc1OC | 1.77 µM

System: Malme-3M
Test: Growth inhibition of human Malme-3M cells incubated for 48 hrs by sulforhodamine B assay
Format: functional
Summary of the method: as §3

SMILES | GI50
COc1cc2nc(-c3ccc(Cl)cc3)cc(OCCCN3CCCCC3)c2cc1OC | 1.74 µM

System: CAKI-1
Test: Growth inhibition of human CAKI-1 cells incubated for 48 hrs by sulforhodamine B assay
Format: functional
Summary of the method: as §1

SMILES | GI50
COc1cc2nc(-c3ccc(Cl)cc3)cc(OCCCN3CCCCC3)c2cc1OC | 0.287 µM

System: NCI-H322M
Test: Growth inhibition of human NCI-H322M cells incubated for 48 hrs by sulforhodamine B assay
Format: functional
Summary of the method: as §3

SMILES | GI50
COc1cc2nc(-c3ccc(Cl)cc3)cc(OCCCN3CCCCC3)c2cc1OC | 4.42 µM

System: SK-MEL-5
Test: Growth inhibition of human SK-MEL-5 cells incubated for 48 hrs by sulforhodamine B assay
Format: functional
Summary of the method: as §3

SMILES | GI50
COc1cc2nc(-c3ccc(Cl)cc3)cc(OCCCN3CCCCC3)c2cc1OC | 1.1 µM

System: MDA-MB-231
Test: Growth inhibition of human MDA-MB-231 cells incubated for 48 hrs by sulforhodamine B assay
Format: functional
Summary of the method: as §1

SMILES | GI50
COc1cc2nc(-c3ccc(Cl)cc3)cc(OCCCN3CCCCC3)c2cc1OC | 0.666 µM

System: NCI-H460
Test: Growth inhibition of human NCI-H460 cells incubated for 48 hrs by sulforhodamine B assay
Format: functional
Summary of the method: as §3

SMILES | GI50
COc1cc2nc(-c3ccc(Cl)cc3)cc(OCCCN3CCCCC3)c2cc1OC | 0.842 µM

System: HCC 2998
Test: Growth inhibition of human HCC 2998 cells incubated for 48 hrs by sulforhodamine B assay
Format: functional
Summary of the method: as §1

SMILES | GI50
COc1cc2nc(-c3ccc(Cl)cc3)cc(OCCCN3CCCCC3)c2cc1OC | 2.34 µM
